ChEMBL document CHEMBL2057141, “Imidazolopiperazines: lead optimization of the second-generation antimalarial agents” (J Med Chem, 2012)

What was measured:
Plasmodium berghei [1] = experiment: Antimalarial activity against Plasmodium berghei ANKA expressing GFP infected in po dosed NMRI mouse assessed as reduction of parasite level in blood administered 24 hrs post infection measured after 72 hrs post infection by flow cytometry; format: functional
[2] = Cmax in Wistar rat at 10 mg/kg, po; format: ADME, organism-based; parameters: dose 10 mg/kg, route oral; details: in vivo
Outline: (§1)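 Rat snapshot PK: two Wistar rats dosed orally at 10 mg/kg, formulated at 2.5 mg/mL in 75% PEG300/25% D5W. Blood (100 μL) taken at 0.5, 1, 3 and 5 h post dose. Plasma pooled by sampling time, then analysed by LC-MS/MS.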

[3] = Half life in Wistar rat at 3 mg/kg, iv; format: ADME, organism-based; parameters: dose 3 mg/kg, route intravenous; details: in vivo
Outline: (§2)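 Wistar rats, three per route. Dosed IV at 3 mg/kg or orally at 10, 30 or 100 mg/kg; the 100 mg/kg arm used a suspension, others a 2.5 mg/mL filtered 75% PEG300/25% D5W formulation. Six 100 μL blood samples serially per rat within 24 h. LC-MS/MS of plasma, noncompartmental parameters; F is dose-corrected AUCpo/AUCiv.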

[4] = Tmax in Wistar rat at 30 mg/kg, po; format: ADME, organism-based; parameters: dose 30 mg/kg, route oral; details: in vivo; outline: as §2
[5] = Half life in Wistar rat at 100 mg/kg, po; format: ADME, organism-based; parameters: dose 100 mg/kg, route oral; details: in vivo; outline: as §2
[6] = Tmax in Wistar rat at 100 mg/kg, po; format: ADME, organism-based; parameters: dose 100 mg/kg, route oral; details: in vivo; outline: as §2
Plasmodium berghei [7] = experiment: Antimalarial activity against Plasmodium berghei ANKA expressing GFP infected in NMRI mouse assessed as increase of mouse survival at 30 mg/kg, po administered 24 hrs post infection (reference value: 6 to 7 days); format: functional
[8] = Oral bioavailability in Wistar rat at 10 mg/kg; format: ADME, organism-based; details: in vivo; outline: as §2
Plasmodium falciparum [9] = experiment: Antimalarial activity against Plasmodium falciparum 3D7 after 72 hrs by SYBR green fluorescence assay; format: functional, organism-based; details: 3D7, 72 h
Outline: (§3)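 P. falciparum grown in O+ erythrocytes, screened in medium without human serum plus 0.5% Albumax II. Twelve-point half-log dilutions up to 10 μM final. 0.3% parasitemia, 2.5% hematocrit; 72 h at 37 °C under low-oxygen gas. Lysis buffer with SYBR Green added, 24 h at 25 °C, fluorescence read at 485/530 nm.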

[10] = Cmax in Wistar rat at 30 mg/kg, po; format: ADME, organism-based; parameters: dose 30 mg/kg, route oral; details: in vivo; outline: as §2
[11] = Clearance in Balb/c mouse plasma at 5 mg/kg, iv; format: ADME, organism-based; parameters: dose 5 mg/kg, route intravenous
Outline: (§4)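 Male Balb/c mice (n = 3 per group). Compound as a 2.5 mg/mL solution in PEG300/D5W 3:1, filtered. Given by lateral tail vein at 5 mg/kg (2 mL/kg) or orally at 20 mg/kg (8 mL/kg). Six serial 50 μL retro-orbital blood samples to 24 h, heparinized plasma. Plasma extracted with acetonitrile:methanol 3:1 with internal standard, LC-MS/MS. Noncompartmental analysis; F = AUCpo×dose_iv/AUCiv×dose_po.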

[12] = Volume of distribution in Balb/c mouse at 5 mg/kg, iv; format: ADME, organism-based; parameters: dose 5 mg/kg, route intravenous; details: in vivo; outline: as §4
Mus musculus [13] = experiment: Oral bioavailability in Balb/c mouse at 20 mg/kg; format: ADME, organism-based; details: in vivo; outline: as §4
[14] = Half life in Wistar rat at 30 mg/kg, po; format: ADME, organism-based; parameters: dose 30 mg/kg, route oral; details: in vivo; outline: as §2
[15] = Permeability of the compound by PAMPA; format: ADME
Outline: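 PAMPA in 96-well filter plates. Permeated compound quantified by UV absorbance at 260–290 nm. Reported as percentage absorbed.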

[16] = AUC (all) in Wistar rat at 10 mg/kg, po; format: ADME, organism-based; parameters: dose 10 mg/kg, route oral; details: plasma; outline: as §2
Plasmodium berghei [17] = experiment: Antimalarial activity against Plasmodium berghei ANKA expressing GFP infected in NMRI mouse assessed as reduction of parasite level in blood at 30 mg/kg, po administered 24 hrs post infection measured after 72 hrs post infection by flow cytometry; format: functional; parameters: scale not given: the % may be the effect or the level left
Outline: (§5)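 Female NMRI mice (20–22 g, n=3) are infected i.v. with 2×10^7 P. berghei GFP ANKA-infected erythrocytes. Oral compound in 75% PEG300/25% D5W is given at 10 mL/kg, once at 24 h or daily at 24/48/72 h post-infection. Parasitemia is read by flow cytometry at 72 h (single dose) or 96 h (triple dose). Activity is % reduction of mean parasitemia versus untreated controls.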

[18] = Cmax in Balb/c mouse at 20 mg/kg, po; format: ADME, organism-based; parameters: dose 20 mg/kg, route oral; details: in vivo; outline: as §4
CHO = experiment: Cytotoxicity against CHO cells; format: cell-based, Cricetulus griseus; details: chinese hamster
[19] = AUC (all) in Wistar rat at 100 mg/kg, po; format: ADME, organism-based; parameters: dose 100 mg/kg, route oral; details: plasma; outline: as §2
[20] = AUC in Wistar rat at 3 mg/kg, iv; format: ADME, organism-based; parameters: dose 3 mg/kg, route intravenous; details: plasma; outline: as §2
Rattus norvegicus = experiment: Dose normalized AUC (0 to 5 hrs) in Wistar rat at 10 mg/kg, po; format: ADME, organism-based; parameters: dose 10 mg/kg, route oral; details: in vivo; outline: as §1
[21] = Cytotoxicity against human Hep2 cells; format: cell-based; details: HEp-2 cells
[22] = AUC (all) in Wistar rat at 30 mg/kg, po; format: ADME, organism-based; parameters: dose 30 mg/kg, route oral; details: plasma; outline: as §2
Plasmodium berghei [23] = experiment: Antimalarial activity against Plasmodium berghei ANKA expressing GFP infected in NMRI mouse assessed as increase of mouse survival at 100 mg/kg, po administered 24 hrs post infection (reference value: 6 to 7 days); format: functional
[24] = molecular target: Voltage-gated inwardly rectifying potassium channel KCNH2 (Homo sapiens, UniProt Q12809); experiment: Inhibition of human ERG channel expressed in CHO cells by patch clamp assay; format: cell-based
Chain of Voltage-gated inwardly rectifying potassium channel KCNH2 (Q12809 whole entry): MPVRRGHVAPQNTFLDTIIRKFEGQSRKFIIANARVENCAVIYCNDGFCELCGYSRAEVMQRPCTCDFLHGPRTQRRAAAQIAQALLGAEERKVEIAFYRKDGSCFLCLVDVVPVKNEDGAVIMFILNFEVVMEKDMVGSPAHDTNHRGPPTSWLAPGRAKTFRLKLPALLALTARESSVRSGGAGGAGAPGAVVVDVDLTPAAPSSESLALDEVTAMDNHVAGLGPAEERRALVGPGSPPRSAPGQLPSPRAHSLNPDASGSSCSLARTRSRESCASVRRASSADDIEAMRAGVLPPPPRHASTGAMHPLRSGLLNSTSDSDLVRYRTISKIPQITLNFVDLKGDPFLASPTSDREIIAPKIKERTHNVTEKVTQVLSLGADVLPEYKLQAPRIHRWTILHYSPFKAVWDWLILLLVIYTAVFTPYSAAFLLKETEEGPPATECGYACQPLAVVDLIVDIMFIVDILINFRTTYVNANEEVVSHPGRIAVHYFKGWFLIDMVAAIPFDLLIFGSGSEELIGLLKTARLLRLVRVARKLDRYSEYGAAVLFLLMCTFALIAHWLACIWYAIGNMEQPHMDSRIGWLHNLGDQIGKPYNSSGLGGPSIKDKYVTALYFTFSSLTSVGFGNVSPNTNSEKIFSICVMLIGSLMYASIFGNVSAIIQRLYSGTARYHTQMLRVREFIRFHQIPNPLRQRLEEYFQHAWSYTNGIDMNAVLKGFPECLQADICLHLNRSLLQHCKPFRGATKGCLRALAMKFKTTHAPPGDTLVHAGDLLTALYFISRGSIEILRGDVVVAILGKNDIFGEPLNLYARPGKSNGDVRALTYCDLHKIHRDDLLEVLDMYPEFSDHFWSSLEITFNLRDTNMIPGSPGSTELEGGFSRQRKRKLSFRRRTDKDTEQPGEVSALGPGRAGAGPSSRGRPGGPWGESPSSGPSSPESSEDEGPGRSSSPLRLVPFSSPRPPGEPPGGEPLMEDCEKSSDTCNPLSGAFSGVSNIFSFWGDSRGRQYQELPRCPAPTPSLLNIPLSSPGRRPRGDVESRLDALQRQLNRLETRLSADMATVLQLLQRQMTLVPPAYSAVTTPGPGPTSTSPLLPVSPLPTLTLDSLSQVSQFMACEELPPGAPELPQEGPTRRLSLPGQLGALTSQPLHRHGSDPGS

[25] = Half life in Balb/c mouse at 5 mg/kg, iv; format: ADME, organism-based; parameters: dose 5 mg/kg, route intravenous; details: in vivo; outline: as §4
[26] = Oral bioavailability in Wistar rat at 100 mg/kg; format: ADME, organism-based; details: in vivo; outline: as §2
Plasmodium falciparum [27] = experiment: Antimalarial activity against Plasmodium falciparum W2 after 72 hrs by SYBR green fluorescence assay; format: functional, organism-based; details: W2, 72 h; outline: as §3
[28] = Half life in Balb/c mouse at 20 mg/kg, po; format: ADME, organism-based; parameters: dose 20 mg/kg, route oral; details: in vivo; outline: as §4
[29] = Cytotoxicity against human HuH7 cells; format: cell-based; details: Huh-7 cells
[30] = Clearance in Wistar rat at 3 mg/kg, iv; format: ADME, organism-based; parameters: dose 3 mg/kg, route intravenous; details: in vivo; outline: as §2
Plasmodium berghei [31] = experiment: Antimalarial activity against Plasmodium berghei ANKA expressing GFP infected in NMRI mouse assessed as increase of mouse survival at 30 mg/kg, po administered 24 hrs post infection qd for 3 days (reference value: 6 to 7 days); format: functional
Plasmodium berghei [32] = experiment: Antimalarial activity against Plasmodium berghei ANKA expressing GFP infected in NMRI mouse assessed as reduction of parasite level in blood at 30 mg/kg, po administered 24 hrs post infection qd for 3 days measured after 96 hrs post infection by flow cytometry; format: functional; parameters: scale not given: the % may be the effect or the level left; outline: as §5
[33] = Cytotoxicity against mouse BA/F3 cells; format: cell-based; details: baf3
[34] = Tmax in Wistar rat at 10 mg/kg, po; format: ADME, organism-based; parameters: dose 10 mg/kg, route oral; details: in vivo
[35] = Half life in Wistar rat at 10 mg/kg, po; format: ADME, organism-based; parameters: dose 10 mg/kg, route oral; details: in vivo
[36] = Apparent permeability across apical to basolateral side in human Caco2 cells by LC/MS analysis; format: ADME, cell-based; details: Caco-2
Outline: (§6)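 Caco-2 monolayers in 96-well format. Compound measured in apical and basolateral chambers by LC/MS, giving Papp in the A–B and B–A directions. Values reported in cm/s × 10⁶.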

[37] = Oral bioavailability in Wistar rat at 30 mg/kg; format: ADME, organism-based; details: in vivo; outline: as §2
[38] = Tmax in Balb/c mouse at 20 mg/kg, po; format: ADME, organism-based; parameters: dose 20 mg/kg, route oral; details: in vivo; outline: as §4
[39] = Apparent permeability across basolateral to apical side in human Caco2 cells by LC/MS analysis; format: ADME, cell-based; details: Caco-2; outline: as §6
Mus musculus [40] = experiment: AUC (0 to 24 hrs) in Balb/c mouse at 5 mg/kg, iv; format: ADME, organism-based, Plasma; parameters: time < 24 hr, dose 5 mg/kg, route intravenous; details: in vivo; outline: as §4
[41] = Cytotoxicity against human 293T cells; format: cell-based; details: HEK-293T cells
Plasmodium berghei [42] = experiment: Antimalarial activity against Plasmodium berghei ANKA expressing GFP infected in NMRI mouse assessed as reduction of parasite level in blood at 100 mg/kg, po administered 24 hrs post infection measured after 72 hrs post infection by flow cytometry; format: functional; parameters: scale not given: the % may be the effect or the level left; outline: as §5
Mus musculus [43] = experiment: AUC (0 to 24 hrs) in Balb/c mouse at 20 mg/kg, po; format: ADME, organism-based, Plasma; parameters: time < 24 hr, dose 20 mg/kg, route oral; details: in vivo; outline: as §4

Q: What does the source list for `CC1(C)c2nc(-c3ccc(F)cc3)c(Nc3ccc(F)cc3)n2CCN1C(=O)CN` [GANAPLACIDE]?
A: ED99 (Plasmodium berghei [1]): 2.2 mg/kg; Cmax ([2]; Wistar): 126 nM; Cmax [2]: 91 nM; half-life [3]: 4.6 h; Tmax [4]: 4.3 h; half-life [5]: 8.4 h; Tmax [6]: 8 h; Survival (Plasmodium berghei [7]): 16.3 days; bioavailability [8]: 20%; EC50 (Plasmodium falciparum [9]): 0.01 µM; Cmax [10]: 580 nM; clearance [11]: 49.2 mL/min/kg; Vd [12]: 10.2 L/kg; F (Mus musculus [13]): 74%; half-life [14]: 6.3 h; permeability [15]: 51.8%; AUC [16]: 0.974 µM·h; Activity (Plasmodium berghei [17]): 99.5%; Cmax [18]: 1540 nM; CC50 (CHO): > 12 µM; AUC [19]: 34.9 µM·h; AUC [20]: 1.83 µM·h; AUC/dose (Rattus norvegicus): 1.2 min.ug/ml/(mg/kg); CC50 [21]: > 12 µM; AUC [22]: 7.34 µM·h; Survival (Plasmodium berghei [23]): 14 days; IC50 [24]: 13.4 µM; half-life [25]: 2 h; bioavailability [26]: 57%; EC50 (Plasmodium falciparum [27]): 0.006 µM; half-life [28]: 4.35 h; CC50 [29]: > 12 µM; clearance [30]: 67.5 mL/min/kg; Survival (Plasmodium berghei [31]): 17.7 days; Activity (Plasmodium berghei [32]): 99.8%; CC50 [33]: > 12 µM; Tmax [34]: 1.5 h; half-life [35]: 4.7 h; Papp A→B [36]: 1.26 ×10⁻⁶ cm/s; bioavailability [37]: 40%; Tmax [38]: 1 h; Papp B→A [39]: 2.99 ×10⁻⁶ cm/s; AUC (Mus musculus [40]): 4.119 µM·h; CC50 [41]: > 12 µM; Activity (Plasmodium berghei [42]): 99.4%; AUC (Mus musculus [43]): 12.155 µM·h
